# Rows were chosen to be rich in hits. Some 2.1% of all compounds tested hit in one or more screens of this group.
# beta cell repl = inducers of MIN6 beta-cell proliferation, primary screen, ATP luminescence, uHTS; actives 0.29% (n = 330,000); AID 2380, 2010; MIN6 cells proliferation, ATPlite luminescence, 48 h; cells starved in 0.2% serum; 100% = growth in 10% serum; proliferation, % at 10 µM;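 active = compounds whose signal lies at least 3.5 SD above the mean of all wells on their plate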;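 also: 0% = DMSO-treated cells in low-serum medium and 100% = 10% serum control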
# MC4R antagonist = MC4R antagonists of cAMP signaling, primary screen, cell-based, TR-FRET, antagonist arm of biased-ligand search; Melanocortin receptor 4 (Homo sapiens), P32245; MC4R-expressing cells, MTII-stimulated cAMP, LANCE TR-FRET; inhibition, % at 6.5 µM; actives 0.48% (n = 360,000); AID 540295, 2011;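 active = inhibition above its plate's cutoff, the mean of tested wells on that plate plus 3 SD, cut at about 29% in these data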;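 also: 0% = Melanotan II alone and 100% = Melanotan II plus saturating MCL0020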
#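 System: U2OS-MC4R stable cell line; Technique: Eu-cAMP/anti-cAMP TR-FRET, emission 671 nm; Repeats: single well per compound; Also added: Melanotan II; Dosing: one concentration, 6.5 µM nominal; Schedule: 30-min compound, 1-h challenge, 1-h detection, room temperature.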
# MC4R ag barr = MC4R agonists recruiting beta-arrestin, primary screen, cell-based, luminescence, agonist arm of biased-ligand search; Melanocortin receptor 4 (Homo sapiens), P32245; U2OS MC4R beta-arrestin complementation; percent of melanotan II response, DMSO zero; activation, % at 8.9 µM; actives 0.98% (n = 360,000); AID 540308, 2011;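 active = activation above a per-plate cutoff, the mean activation of sample wells on that plate plus 3 SD, cut at about 8% in these data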
# TLR4 MyD88 comp = inhibitors of TLR4-MyD88 association in cells, primary screen, cell-based, HeLa CL3-4, BLA complementation, FRET ratio; HeLa CL3-4 TLR4/MyD88 BLA complementation; inhibition, % at 8.4 µM; actives 0.18% (n = 200,000); AID 861, 2007; in the data active = inhibition above about 25%;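 also: 0% = vehicle and 100% = reference inhibitor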
# NOD2 RIPK2 PPI = NOD2-RIPK2 binding disruptors in cells, primary screen, fluorescence, CHO cells, BLA complementation | CCF4 ratio | inhibition, % at 4.98 µM | actives 0.38% (n = 360,000) | AID 624267, 2012; in the data active = inhibition above about 21%;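 also: 0% = vehicle only and 100% = reference blocker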
# TLR9-MyD88 block = inhibitors of TLR9-MyD88 association in cells, primary screen, cell-based, CHO, BLA complementation, fluorescence; Toll-like receptor 9 (Homo sapiens) + Myeloid differentiation primary response protein …; CCF4 FRET ratio; inhibition, % at 4.98 µM; actives 0.21% (n = 340,000); AID 504734, 2011;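 active = inhibition above the mean over all tested compounds plus 3 SD, cut at about 21% in these data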;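 also: 0% = DMSO only wells and 100% = clavulanate BLA inhibitor control wells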
# MC4R barr ag = MC4R beta-arrestin agonists, retest, confirmation, cell-based, luminescence, U2OS; activation, % at 8.9 µM; shares compounds with MC4R ag barr; AID 602192, 2012; actives 31% (n = 2,400); U2OS MC4R beta-arrestin recruitment; scaled DMSO 0%, Melanotan II 100%;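 active = mean activation across replicates above the hit cutoff set in the earlier primary screen, cut at about 8% in these data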
# MOR-DOR barr ag = agonists of MOR-DOR heterodimerization, counter-screen for MC4R biased agonist project, cell-based, luminescence; activation, % at 9.2 µM; shares compounds with MC4R ag barr; actives 5.8% (n = 2,400); U2OS PathHunter beta-arrestin, beta-gal luminescence; percent of deltorphin B response, DMSO zero;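 active = mean activation across replicates exceeds the hit threshold derived in the earlier primary screen, cut at about 18% in these data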;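 also: 100% = deltorphin B at 0.9 µM final and 0% = DMSO alone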
# Target sequence (P35372 whole entry, looked up): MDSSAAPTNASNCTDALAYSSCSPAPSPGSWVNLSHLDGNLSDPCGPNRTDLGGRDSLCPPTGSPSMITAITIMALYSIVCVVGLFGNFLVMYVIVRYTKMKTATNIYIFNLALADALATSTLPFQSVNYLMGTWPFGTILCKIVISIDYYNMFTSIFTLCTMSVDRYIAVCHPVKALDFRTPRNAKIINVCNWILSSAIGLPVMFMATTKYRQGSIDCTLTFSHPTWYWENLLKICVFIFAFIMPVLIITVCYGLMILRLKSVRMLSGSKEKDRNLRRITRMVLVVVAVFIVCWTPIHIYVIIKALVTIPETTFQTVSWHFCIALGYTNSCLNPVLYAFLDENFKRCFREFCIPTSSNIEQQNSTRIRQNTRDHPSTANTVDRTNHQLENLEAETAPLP
# Target sequence (P41143 whole entry, looked up): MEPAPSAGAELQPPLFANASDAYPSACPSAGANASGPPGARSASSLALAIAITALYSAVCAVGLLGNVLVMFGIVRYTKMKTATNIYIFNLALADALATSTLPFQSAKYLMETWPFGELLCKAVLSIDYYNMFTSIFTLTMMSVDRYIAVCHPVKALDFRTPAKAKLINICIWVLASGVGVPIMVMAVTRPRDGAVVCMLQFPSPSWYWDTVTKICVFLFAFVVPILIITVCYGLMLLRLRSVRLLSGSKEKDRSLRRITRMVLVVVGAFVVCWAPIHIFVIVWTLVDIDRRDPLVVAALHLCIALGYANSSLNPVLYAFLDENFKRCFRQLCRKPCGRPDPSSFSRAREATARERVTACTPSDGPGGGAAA
# * hit, by the source's call; . = no result given.
SMILES,beta cell repl,MC4R antagonist,MC4R ag barr,TLR4 MyD88 comp,NOD2 RIPK2 PPI,TLR9-MyD88 block,MC4R barr ag,MOR-DOR barr ag
O=[N+]([O-])c1ccc(N2CCOCC2)cc1O,-3,12,0,.,-2,-2,.,.
COC(=O)c1ccc(N2C(c3cc(OC)cc(OC)c3)=Cc3ccc(-c4cccnc4)cc3C2CC(=O)C2CC2)cc1 (configuration not stated),.,.,.,.,-8,.,.,.
Cc1ccccc1OCc1nc(-c2ccc(NC(=O)c3ccco3)cc2)no1,-3,4,23*,9,3,4,0,5
CCOc1ncccc1C(=O)Nc1cccc(-c2nc3cccnc3s2)c1,5,-6,17*,.,-8,-1,8,3
CCOC(=O)C(C)Sc1nc2c(c(-c3cccs3)c1C#N)CCC2 (configuration not stated),-4,15,0,-10,-1,-8,.,.
Cc1ccc(Cn2c(=N)n(CC(=O)c3ccccc3)c3ccccc32)cc1,-6,0,4,10,-4,3,.,.
O=C(Nc1nnc(CCc2ccccc2)s1)c1cccc(F)c1,-1,8,14*,.,9,5,1,5
NC(Cc1ccc(C(F)(F)F)cc1)c1csc(NC(=O)NCCc2ccccc2)n1 (configuration not stated),.,10,14*,.,18,.,22*,18*
CCCSc1ccc(-c2nn(-c3ccccc3)cc2/C=C(/C#N)C(=O)NCCCOC)cc1,0,-5,3,-3,10,-5,.,.
CCOC(=O)c1c(NC(=O)COC(=O)c2nccnc2N)sc2c1CCC2,.,-4,16*,.,-3,3,5,6
COc1ccc(Nc2oc(-c3ccc(OC)cc3)nc2C#N)cc1,0,11,-1,.,0,1,.,.
CCC(C(=O)Nc1nnc(-c2ccco2)s1)c1ccccc1 (configuration not stated),-2,15,10*,10,4,7,2,6
Cc1ccc2oc(-c3ccc(NC(=O)CC(C)C)cc3)nc2c1,-3,3,14*,-8,-1,-4,-2,3
Cc1ccccc1OCc1nc(-c2ccc(NC(=O)c3cccs3)cc2)no1,-4,14,16*,-5,-11,7,6,5
CC(C)(C)c1ccc(/C=N/NC(=O)Cc2c[nH]c3ccccc23)cc1,-6,-1,10*,-9,-17,8,5,11
CO/N=C(\Cn1ncc(N2CCCC2)c(Cl)c1=O)c1ccc(Cl)cc1,-1,-4,-1,-11,3,6,.,.
COc1ccc(-c2csc(NC(=O)COC(=O)c3ccco3)n2)cc1,-5,7,11*,2,-3,2,4,3
Cc1ccc(OCC(=O)NC(=S)Nc2cccc(NC(=O)c3ccc(Cl)cc3Cl)c2)cc1,0,-4,22*,2,4,2,7,3
O=C(CC1c2ccccc2Oc2ccccc21)Nc1ccccc1F,-1,4,11*,-10,-5,1,5,6
O=C(CNC(=S)NC(=O)c1ccc(Br)o1)c1ccccc1,-1,1,11*,8,9,10,2,6
Cn1c(=O)c2[nH]c(NN=Cc3cccc(Br)c3)nc2n(C)c1=O,.,24,-1,.,2,-7,.,.
O=C1c2[nH]nc(-c3ccccc3O)c2C(c2cccc(Cl)c2)N1Cc1ccco1 (configuration not stated),-6,-8,6,-1,6,2,.,.
COc1cc(OC)cc(C(=O)OCC(=O)NC(c2ccccc2)c2ccccc2)c1,-1,11,13*,.,7,-4,2,7
CCOC(=O)C1CCN(C(=O)C2COc3ccccc3O2)CC1 (configuration not stated),-2,9,-1,.,0,-6,.,.
O=C(Nn1c(COc2ccccc2)nc2ccccc2c1=O)C(Cl)(Cl)Cl,0,-7,0,.,-11,-20,.,.
SMILES,beta cell repl,MC4R antagonist,MC4R ag barr,TLR4 MyD88 comp,NOD2 RIPK2 PPI,TLR9-MyD88 block,MC4R barr ag,MOR-DOR barr ag
CC(C)(C)OC(=O)N1CCC(NC(=O)c2[nH]cnc2C(=O)Nc2ccc(Br)cc2F)CC1,.,5,-1,.,-5,-5,.,.
CCn1cc(CNC(=O)CCc2nnc(CCC3CCCCC3)o2)cn1,-4,6,1,-8,-2,10,.,.
CC#CC(=O)N1CCC(n2nccc2NC(=O)CCc2ccccc2)CC1,.,-1,0,.,-7,-1,.,.
COc1ccc(/C=C/C(=O)Nc2sc(Cc3ccccc3)c(C)c2C(N)=O)cc1,0,-6,25*,5,-4,3,16*,8
COc1ccc(-c2cnc3c(NC(C)=O)cc(-c4ccsc4)cn23)cc1OC,.,5,11*,.,-7,.,15*,4
COc1ccc(OCC(=O)N/N=C/C(C)=C/c2ccco2)c(Br)c1,-3,18,19*,.,2,-13,-1,8
CC(C)(C)c1cc(C(=O)Nc2ccc(F)cc2)n(Cc2ccc(F)cc2)n1,-4,4,9.6*,.,-4,.,5,11
CCc1ccc(C(=O)c2ccccc2C(=O)O)s1,-1,8,-1,-1,1,0,.,.
COc1ccc(S(=O)(=O)NCC2(N3CCOCC3)CCCCC2)cc1OC,-2,-1,0,.,8,1,.,.
